Measured values of several laboratories.
CA1: Carbonic anhydrase 1 (CA1, Homo sapiens, UniProt P00915)
ADRA2A: Alpha-2A adrenergic receptor (ADRA2A, Homo sapiens, UniProt P08913)
CA2: Carbonic anhydrase 2 (CA2, Homo sapiens, UniProt P00918)

| SMILES | target | test | Ki [µM] |
| --- | --- | --- | --- |
| NS(=O)(=O)c1cnc(NC(=O)CC2CCCCC2)s1 | CA1 | enzyme activity, inhibitor, stopped-flow | 1.58 |
| Cc1cc(Oc2ncccc2CN2CCN(c3ccc([N+](=O)[O-])cc3C(F)(F)F)CC2)ccc1-c1c(C)c(=O)[nH]c(=O)n1C | ADRA2A | ligand displacement, radioligand | 2.11 |
| O=C(O)COCCN1CCN(C(c2ccccc2)c2ccc(Cl)cc2)CC1 (stereo not drawn) | CA1 | enzyme activity, inhibitor | 9.9 |
| Cc1ccc(-n2cc(CNC(=O)c3ccc(=O)oc3)nn2)cc1 | CA1 | enzyme activity, inhibitor, stopped-flow | > 100 |
| Cc1cc(Oc2ncccc2CN2CCN(c3ccccc3C#N)CC2)ccc1-c1c(C)c(=O)[nH]c(=O)n1C | ADRA2A | ligand displacement, radioligand | 0.128 |
| O=C(NCc1cn(-c2ccc([N+](=O)[O-])cc2)nn1)c1ccc(=O)oc1 | CA1 | enzyme activity, inhibitor, stopped-flow | > 100 |
| Cc1cc(Oc2ncccc2CN2CCN(c3ccc(Cl)cc3)CC2)ccc1-c1c(C)c(=O)[nH]c(=O)n1C | ADRA2A | ligand displacement, radioligand | 0.576 |
| CCOC(=O)N1CCC(=C2c3ccc(Cl)cc3CCc3cccnc32)CC1 | CA1 | enzyme activity, inhibitor | 8.09 |
| Cc1cccc(CC(=O)Nc2nnc(S(N)(=O)=O)s2)c1 | CA1 | enzyme activity, inhibitor, stopped-flow | 0.0424 |
| COc1ccc(-n2cc(CNC(=O)c3ccc(=O)oc3)nn2)cc1 | CA1 | enzyme activity, inhibitor, stopped-flow | > 100 |
| Cc1cc(Oc2ncccc2CN2CCN(Cc3ccccc3Cl)CC2)ccc1-c1c(C)c(=O)[nH]c(=O)n1C | ADRA2A | ligand displacement, radioligand | 0.0812 |
| C[C@H]1c2cccc(O)c2C(=O)C2=C(O)[C@]3(O)C(=O)C(C(N)=O)=C(O)[C@@H](N(C)C)[C@@H]3[C@@H](O)[C@@H]21 | CA1 | enzyme activity, inhibitor | 8.51 |
| NS(=O)(=O)c1nnc(NC(=O)C2CCC3(CCCCC3)C2)s1 (stereo not drawn) | CA2 | enzyme activity, inhibitor, stopped-flow | 0.0401 |
| COc1ccnc(C[S+]([O-])c2nc3ccc(OC(F)F)cc3[nH]2)c1OC (stereo not drawn) | CA2 | enzyme activity, inhibitor, absorbance | 8.72 |
| Cc1ccc(C(=O)Nc2nnc(S(N)(=O)=O)s2)cc1 | CA2 | enzyme activity, inhibitor, stopped-flow | 0.0211 |
| Cc1cc(Oc2ncccc2CN2CCN(c3ccccc3C(F)(F)F)CC2)ccc1-c1c(C)c(=O)[nH]c(=O)n1C | ADRA2A | ligand displacement, radioligand | 0.175 |
| CCN1/C(=C/C(C)=O)Sc2ccc(F)cc21 | ADRA2A | ligand displacement, radioligand | 50.3 |
| CC[C@H]1OC(=O)[C@H](C)[C@@H](O[C@H]2C[C@@](C)(OC)[C@@H](O)[C@H](C)O2)[C@H](C)[C@@H](O[C@@H]2O[C@H](C)C[C@H](N(C)C)[C@H]2O)[C@](C)(O)C[C@@H](C)CN(C)[C@H](C)[C@@H](O)[C@]1(C)O | CA2 | enzyme activity, inhibitor, absorbance | 8.17 |
| Cc1cc(Oc2ncccc2CN2CCN(c3ccccn3)CC2)ccc1-c1c(C)c(=O)[nH]c(=O)n1C | ADRA2A | ligand displacement, radioligand | 0.123 |
| CC(C)(C(=O)O)c1ccc(C(O)CCCN2CCC(C(O)(c3ccccc3)c3ccccc3)CC2)cc1 (stereo not drawn) | CA2 | enzyme activity, inhibitor, absorbance | 17.9 |
| Cc1cc(Oc2ncccc2CN2CCN(c3ccc(F)c(F)c3)CC2)ccc1-c1c(C)c(=O)[nH]c(=O)n1C | ADRA2A | ligand displacement, radioligand | 0.418 |
| Nc1ccc(S(=O)(=O)c2ccc(N)cc2)cc1 | CA1 | enzyme activity, inhibitor | 11.6 |
| Cc1ccc(CCC(=O)Nc2nnc(S(N)(=O)=O)s2)cc1 | CA2 | enzyme activity, inhibitor, stopped-flow | 0.0118 |
| O=C(NCc1cn(-c2ccccc2)nn1)c1ccc(=O)oc1 | CA1 | enzyme activity, inhibitor, stopped-flow | > 100 |
| Cc1cc(Oc2ncccc2CN2CCN(c3ccccc3Cl)CC2)ccc1-c1c(C)c(=O)[nH]c(=O)n1C | ADRA2A | ligand displacement, radioligand | 0.08 |
| CC1=C(/C=C/C(C)=C/C=C/C(C)=C\C(=O)O)C(C)(C)CCC1 | CA2 | enzyme activity, inhibitor, absorbance | 6.9 |
| Cc1ccc(-n2cc(COC(=O)c3ccc(=O)oc3)nn2)cc1 | CA1 | enzyme activity, inhibitor, stopped-flow | > 100 |
